Our source for the Activity values is ChEMBL document CHEMBL1157795, “Structure-activity relationship of an ozonide carboxylic acid (OZ78) against Fasciola hepatica” (2010).

Activity calls are given as the source filed them. The rule behind the calls is not given here.

In assay [1] the test system is Fasciola hepatica. The assay is described as follows: Antiparasitic activity against Fasciola hepatica infected in rat assessed as reduction in worm burden at 100 mg/kg, po administered as single dose measured after 6 days post treatment. The class given is functional. More on the design: scale not given: the % may be the effect or the level left. The essentials: (§1)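 Female Wistar rats (~100 g) infected with ~20 F. hepatica metacercariae each; at 8 weeks post-infection given a single 100 mg/kg oral dose as suspension in 7% (v/v) Tween 80 / 3% (v/v) EtOH. Killed by CO2 on day 6 post-treatment; adult flukes recovered from bile ducts and livers. Mean total worm burden compared with untreated controls; cures scored; Kruskal-Wallis test, 5% level.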

Assay [2] has as its system Fasciola hepatica. Nature of the assay: Antiparasitic activity against Fasciola hepatica infected in rat assessed as induction of cure at 100 mg/kg, po administered as single dose measured after 6 days post. The class given is functional, organism-based. More on the design: dose 100 mg/kg. The method in brief:
as §1

For assay [3], the system named is Fasciola hepatica. The assay is described as follows: Antiparasitic activity against Fasciola hepatica infected in rat assessed as reduction in worm burden at 50 mg/kg, po administered as single dose measured after 6 days post treatment. The class given is functional. More on the design: scale not given: the % may be the effect or the level left. The essentials: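 Female Wistar rats (~100 g), each infected with ~20 F. hepatica metacercariae, dosed orally once at 8 weeks post-infection with 50 mg/kg suspended in 7% (v/v) Tween 80 plus 3% (v/v) EtOH. Day 6 after treatment: CO2 sacrifice, adult flukes counted from bile ducts and liver. Worm burden reduction versus untreated control rats (mean totals); Kruskal-Wallis significance.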

Regarding `O=C(O)C[C@H]1CC[C@]2(CC1)OO[C@]1(O2)C2CC3CC1CC(C2)C3(F)F`, in the assay on Fasciola hepatica [1], the Activity is 80%. Besides, in the assay with Fasciola hepatica [2], the result was inactive.

With `CCOP(=O)([O-])C[C@H]1CC[C@]2(CC1)OO[C@]1(O2)C2CC3CC(C2)CC1C3.[K+]`, in the assay on Fasciola hepatica [1], the Activity came to 16%. Further, the outcome in the assay on Fasciola hepatica [2] was inactive. In the same order, the values of `O=C(C[C@H]1CC[C@]2(CC1)OO[C@]1(O2)C2CC3CC(C2)CC1C3)NO` are 34% and “inactive”.

Take `COC(=O)C[C@H]1CC[C@]2(CC1)OO[C@]1(O2)C2CC3CC(C2)CC1C3`: the Activity with Fasciola hepatica [1] was determined as 99%. For the molecule `NC(=O)C[C@H]1CC[C@]2(CC1)OO[C@]1(O2)C2CC3CC(C2)CC1C3`, the Activity in the assay on Fasciola hepatica [1] was 7%. In addition, in the assay on Fasciola hepatica [2], the result was inactive. In the same order, the values of `O=C(O)C[C@H]1CC[C@]2(CC1)OC[C@]1(O2)C2CC3CC(C2)CC1C3` are 0% and “inactive”.

For `O=C(O)C(=O)NC[C@H]1CC[C@]2(CC1)OO[C@]1(O2)C2CC3CC(C2)CC1C3`, the Activity in the assay on Fasciola hepatica [1] was 14%. Moreover, in the assay with Fasciola hepatica [2], the outcome was inactive. On to `O=C(O)C[C@H]1CCCC[C@@]12OOC1(O2)C2CC3CC(C2)CC1C3` (some centres not stated), for which the Activity with Fasciola hepatica [1] is on record as 46%. Further, the result in the assay on Fasciola hepatica [2] was inactive. For the molecule `O=C(O)C[C@@H]1CCC[C@]2(C1)OOC1(O2)C2CC3CC(C2)CC1C3` (relative stereo), the Activity in the assay with Fasciola hepatica [1] worked out at 90%. On to `N=C(N)NC(=O)C[C@H]1CC[C@]2(CC1)OO[C@]1(O2)C2CC3CC(C2)CC1C3`, for which the Activity in the assay on Fasciola hepatica [1] is given as 0%. In addition, the outcome with Fasciola hepatica [2] was inactive.

For the molecule `O=C([O-])CN1CC[C@]2(CC1)OO[C@]1(O2)C2CC3CC(C2)CC1C3.[Na+]`, the Activity with Fasciola hepatica [1] is 0%. The result in the assay on Fasciola hepatica [2] was inactive.

Regarding `O=C(O)CC[C@H]1CC[C@]2(CC1)OO[C@]1(O2)C2CC3CC(C2)CC1C3`, the Activity in the assay on Fasciola hepatica [1] was found to be 14%. Moreover, the outcome in the assay on Fasciola hepatica [2] was inactive.

Turning to `O=C(O)C(C(=O)O)[C@H]1CC[C@]2(CC1)OO[C@]1(O2)C2CC3CC(C2)CC1C3`, the Activity in the assay on Fasciola hepatica [1] is listed as 0%. Moreover, the outcome in the assay with Fasciola hepatica [2] was inactive. In the same order, the values of `NNC(=O)C[C@H]1CC[C@]2(CC1)OO[C@]1(O2)C2CC3CC(C2)CC1C3` are 12% and “inactive”. In the same order, the values of `O=C(O)C[C@H]1CC[C@]2(CC1)OO[C@]1(O2)C2CC3CC(C2)CC1C3` are 100% and “Active”.

`CS(=O)(=O)NC(=O)C[C@H]1CC[C@]2(CC1)OO[C@]1(O2)C2CC3CC(C2)CC1C3`: the Activity in the assay with Fasciola hepatica [1] was 100%. Further, the outcome in the assay on Fasciola hepatica [2] was Active. In the same order, the values of `O=C(C[C@H]1CC[C@]2(CC1)OO[C@]1(O2)C2CC3CC(C2)CC1C3)NCCS(=O)(=O)[O-].[Na+]` are 0% and “inactive”.

As to `O=C(O)[C@H]1CC[C@]2(CC1)OO[C@]1(O2)C2CC3CC(C2)CC1C3`, the Activity with Fasciola hepatica [1] is on record as 52%.

Take `C[C@H]1[C@H](OC(=O)CCC(=O)O)O[C@@H]2O[C@@]3(C)CC[C@H]4[C@H](C)CC[C@@H]1[C@@]24OO3` [ARTESUNATE]: the Activity in the assay on Fasciola hepatica [1] stood at 30%. Turning to `O=C(O)C[C@H]1CC[C@]2(CC1)OO[C@]1(O2)C2CCCC1CCC2`, the Activity in the assay on Fasciola hepatica [1] was 51%. Moreover, the outcome in the assay with Fasciola hepatica [2] was inactive.

For the molecule `O=C(C[C@H]1CC[C@]2(CC1)OO[C@]1(O2)C2CC3CC(C2)CC1C3)N1CCNCC1`, the Activity in the assay with Fasciola hepatica [1] is given as 0%. In the assay with Fasciola hepatica [2], the result was inactive. In the same order, the values of `O=C(O)C[C@H]1CC[C@@]2(CC1)C[C@@]1(OO2)C2CC3CC(C2)CC1C3` are 7% and “inactive”. With `CCOC(=O)C[C@H]1CC[C@]2(CC1)OO[C@]1(O2)C2CC3CC(C2)CC1C3`, the Activity in the assay with Fasciola hepatica [3] was 36%. As for `O=C(O)C[C@H]1CC[C@@]2(CC1)OO[C@@]1(O2)C2CC3CC(C2)CC1C3`, the Activity in the assay with Fasciola hepatica [1] amounted to 95%. The same measure, in the same setting: the figure for `O=C(O)C[C@H]1CC[C@]2(CC1)OO[C@]1(O2)C2CC3CC1CC(C2)C3F` (some centres not stated) is 76%. Turning to `O=C(O)C[C@H]1CC[C@]2(CC1)OO[C@@]1(CCCCC1)O2`, in the assay on Fasciola hepatica [1], the Activity worked out at 0%. For the same molecule, in the assay with Fasciola hepatica [2], the outcome was inactive. Turning to `O=C(O)C[C@H]1CC[C@]2(CC1)OO[C@]1(O2)C2CC3CC1C[C@@](F)(C3)C2`, the Activity in the assay on Fasciola hepatica [1] is reported as 80%. On the same count and under the same terms, the figure for `O=C(O)CNC(=O)C[C@H]1CC[C@]2(CC1)OO[C@]1(O2)C2CC3CC(C2)CC1C3` is 86%.
